CaV13 ICDI inh: Primary screen for inhibitors of IQ motif and Ca2+-dependent inactivation inhibitor domain binding in CACNA1D, Förster resonance energy transfer in living cells, …. 340,000 compounds, 0.098% hits. HEK cells, CFP/YFP FRET ICDI-IQ, plate reader, 10 min; percent FRET-ratio fall versus neutral wells. inhibition, % at 12.3 µM;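 active = mean replicate inhibition of at least 30% and at least 1% of replicates passing that level; inconclusive = only one of the two criteria is met; inactive = neither criterion is met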;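 also: 0% = median of the neutral control wells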
TROY NFkB inh: blocks TROY-dependent signaling in reporter cells; Q293 LMP1-TROYcd NF-kB luciferase reporter, 4 h; AID 1347056; 360,000 compounds, 0.98% hits; inhibition, % at 10 µM;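 active = compounds whose plate-normalised and pattern-corrected inhibition of the luciferase reporter signal at the single screening dose is 50% or more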
TWEAK-Fn14 inh: inhibitors of TWEAK-Fn14 interaction signaling; inhibition, % at 10 µM; TWEAK-stimulated Fn14 reporter cells, luciferase luminescence, 8 h; 360,000 compounds, 2% hits; AID 1159606; in the data active = inhibition above about 50%
Xi reactivation: activators of X-chromosome reactivation in mouse fibroblasts; XiGFP mouse fibroblasts, % GFP-positive cells imaging, 3 d; cells co-treated with 5-aza-dC sensitizer; scaled so ellipticine positive control = 100%; activation, % at 7.58 µM; 360,000 compounds, 0.055% hits; AID 743238;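 active = mean normalized replicate activation at least 10% and every replicate at or above 10%; inconclusive = only one of the two criteria met; inactive = mean below 10% and not all replicates reach 10%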;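 also: 0% = median of on-plate neutral control wells and 100% = ellipticine 6 µM median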
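System: XiGFP fibroblasts, SV40-immortalized. Medium: DMEM plus 5-aza-dC sensitizer. Doses: single point. Timing: 3 d treatment, 15 min room-temperature fixation. Control set: ellipticine 6 µM.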
LGR2 antag: inhibitors of bursicon-induced Drosophila LGR2 receptor cAMP signaling. HEK293 LGR2, CRE-luciferase, bursicon-stimulated, 4 h. inhibition, % at 9.99 µM. 380,000 compounds, 0.35% hits;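 active = drop in luminescence signal, shown as inhibition above about 50% in the replicate tests, limit read from the data, passing the limit was not always enough; inconclusive = probably only some replicates passing the limit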;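 also: agonist challenge used bursicon conditioned medium at about half maximal strength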
* hit, by the source's call; ? = inconclusive; / = not tested or not shown. Most compounds without a hit are left out; they make up all but 2% or so of the library.

SMILES	CaV13 ICDI inh	TROY NFkB inh	TWEAK-Fn14 inh	Xi reactivation	LGR2 antag
COC(=O)[C@]12CCCCC=C1N(Cc1cccc3ccccc13)C(=O)[C@H](CC(=O)NCCC(C)C)C2	-11	29	21	0	64*
N#CC1c2ccccc2C=CN1C(=O)N(c1ccccc1)c1ccccc1 (configuration not stated)	-17	39	94*	0	/
COC(=O)C1=C(C(=O)OC)[C@@H]2N(C)c3ccc(OC)cc3[C@@]23C[C@@H](C(=O)OC)N(C(=O)c2ccc(Br)cc2)C3=N1	-12	19	53*	0	1
O=Nc1c2cc(-c3ccccc3)[nH]nc-2c2ccccc12	24	71*	80*	0	?
Cc1ccc(/C(N)=N/OC(=O)CN(C)S(=O)(=O)c2ccc(C)cc2)cc1	-6	27	4	0	13
O=C1/C(=C\c2cccnc2)SC(=S)N1C1CCS(=O)(=O)C1 (configuration not stated)	-5	13	71*	/	55*
CCn1cc(/C=C(\NC(=O)c2ccccc2F)C(=O)NCCCN2CCOCC2)c2ccccc21	-3	-23	68*	0	6
COc1ccc(-[n+]2c(C)cc(/C=C3\Sc4ccccc4N3C)cc2C)cc1	34*	29	5	179*	-1
O=C(O)C1C2C=CC(C2)C1C(=O)Nc1ccc2c(c1)OCCO2 (configuration not stated)	/	52*	65*	/	/
Cc1noc(C)c1S(=O)(=O)Nc1ccc2c(c1)CC(=O)N([C@H](C)CO)C[C@@H](C)[C@H](CN(C)Cc1ccc3c(c1)OCO3)O2	/	/	/	0	-2
O=C(/C=C/c1ccc(OCCCF)cc1)Nc1ccnc(-c2cccnc2)n1	-6	52*	27	0	/
COC(=O)CSc1nc(N2CCCCC2)c2c(c1C#N)CCCC2	-5	-17	91*	/	/
COc1ccccc1-c1cc(C(F)(F)F)nc(S(=O)(=O)CCCC(=O)NCc2ccc(F)cc2)n1	-2	84*	99*	0	23
COCC#Cc1ccc2c(c1)O[C@@H](CN(C)C(=O)c1ccccc1)[C@H](C)CN([C@@H](C)CO)S2(=O)=O	/	/	/	0	7
COc1cccc(S(=O)(=O)NCc2ccc(C(=O)Nc3ccc(Cl)c(Cl)c3)cc2)c1	/	-2	6	/	/
Cc1ccsc1/C=C/c1ccc2ccccc2n1	-5	47	52*	/	/
O=C(Nc1nc2cc3c(cc2s1)OCO3)C1=COCCO1	-9	70*	101*	0	/
Cc1cccc(-c2cc3c(N=O)c4ccccc4c-3n[nH]2)c1	-2	38	53*	0	-10
CCCC(=O)Nc1ccc(C(=O)O)cc1NC(=O)CCC	-4	-14	103*	/	/
c1csc(CNc2ncnc3ccc(-c4ccoc4)cc23)c1	11	55*	88*	0	45
C[C@@H]1CN([C@H](C)CO)C(=O)c2cc(NS(C)(=O)=O)ccc2O[C@@H](C)CCCCO[C@@H]1CN(C)C	/	/	/	0	7
Cc1ccc(S(=O)(=O)NCC[C@@H]2CC[C@H](NC(=O)c3cccc(F)c3)[C@H](CO)O2)cc1	/	/	/	0	6
C[C@@H]1CN([C@H](C)CO)C(=O)c2cc(-c3ccc(F)cc3)cnc2O[C@H]1CN(C)CC1CCCCC1	/	/	/	0	5
Cc1ccc2[nH]c(C)c(/C=C/c3cc[n+](C)cc3)c2c1	-42	28	33	45*	9
Cc1noc(C)c1S(=O)(=O)Nc1ccc2c(c1)C(=O)N([C@H](C)CO)C[C@H](C)[C@H](CN(C)C(=O)Nc1ccc3c(c1)OCO3)O2	/	/	/	-1	-12
O=C(c1ccoc1)N1CCN(c2cc(-c3cccnc3)nc3cc(-c4cccc(Cl)c4)nn23)CC1	-10	-4	0	0	-7
Cc1c2cc(O)c(=O)cc-2oc2cc(O)c(O)cc12	-9	-4	86*	/	21
O=C(c1cnccn1)N1CC(=O)N2[C@H](CO)[C@@H](c3ccc(C#CC4CCCC4)cc3)[C@@H]2C1	/	/	/	0	22
